Source: ChEMBL document CHEMBL1140307, “Design and synthesis of alpha-aryloxyphenylacetic acid derivatives: a novel class of PPARalpha/gamma dual agonists with potent antihyperglycemic and lipid modulating activity” (J Med Chem, 2005)

Key:
[1] = biological target: T1, Peroxisome proliferator-activated receptor alpha (Homo sapiens, UniProt Q07869); test: In vitro binding affinity for human PPAR alpha
T1 sequence (Q07869 whole entry): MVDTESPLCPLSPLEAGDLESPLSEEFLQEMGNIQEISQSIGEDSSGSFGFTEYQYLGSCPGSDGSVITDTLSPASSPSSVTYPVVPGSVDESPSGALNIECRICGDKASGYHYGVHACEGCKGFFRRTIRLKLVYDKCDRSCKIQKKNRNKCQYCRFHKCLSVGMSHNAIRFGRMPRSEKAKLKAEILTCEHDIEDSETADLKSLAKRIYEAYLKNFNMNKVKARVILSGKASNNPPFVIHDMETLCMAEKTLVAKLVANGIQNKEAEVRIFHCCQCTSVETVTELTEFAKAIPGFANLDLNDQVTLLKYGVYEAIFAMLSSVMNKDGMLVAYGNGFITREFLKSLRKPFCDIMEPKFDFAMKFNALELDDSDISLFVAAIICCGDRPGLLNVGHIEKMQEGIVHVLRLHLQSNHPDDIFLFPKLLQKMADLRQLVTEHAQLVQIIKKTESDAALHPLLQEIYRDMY

[2] = biological target: T2, Peroxisome proliferator-activated receptor gamma (Homo sapiens, UniProt P37231); test: In vitro binding affinity for human PPAR gamma
T2 sequence (P37231 whole entry): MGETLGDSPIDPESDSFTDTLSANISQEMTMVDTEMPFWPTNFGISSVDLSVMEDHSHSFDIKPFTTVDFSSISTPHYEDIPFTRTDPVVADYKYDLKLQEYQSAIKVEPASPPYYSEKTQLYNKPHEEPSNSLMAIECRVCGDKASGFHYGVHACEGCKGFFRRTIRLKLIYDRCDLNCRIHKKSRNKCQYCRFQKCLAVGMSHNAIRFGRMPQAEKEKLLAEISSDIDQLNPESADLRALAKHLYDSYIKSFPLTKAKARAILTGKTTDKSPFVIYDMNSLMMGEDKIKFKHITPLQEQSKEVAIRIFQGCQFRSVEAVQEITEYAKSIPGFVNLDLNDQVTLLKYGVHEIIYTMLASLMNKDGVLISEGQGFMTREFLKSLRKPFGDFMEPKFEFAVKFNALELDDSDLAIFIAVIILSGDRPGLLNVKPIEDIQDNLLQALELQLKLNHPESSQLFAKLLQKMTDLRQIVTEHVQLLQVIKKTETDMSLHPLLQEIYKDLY

Canis familiaris [3] = test: Percentage change in the serum cholesterol upon administration of compound (20 mpk) in dogs; assay type: functional, Canis lupus familiaris
How it was run: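 Male Beagle dogs were housed individually on a cholesterol-free chow diet, five per group. Baseline serum cholesterol was taken from weekly jugular bleeds before the study. Compound suspended in 0.5% methylcellulose was gavaged daily for 2 weeks. Serum cholesterol was measured during and after dosing and reported as mean percent change (n = 5).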

Cricetinae gen. sp. [4] = test: Percentage change in the serum cholesterol upon administration of compound (100 mpk) in hamster; assay type: functional
How it was run: (§1)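 Male Golden Syrian hamsters were fed normal rodent chow and dosed orally once daily with compound. Serum total cholesterol and triglyceride were measured and expressed as percent change versus vehicle controls.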

Cricetinae gen. sp. [5] = test: Percentage change in the serum triglyceride upon administration of compound (100 mpk) in hamster; assay type: functional; how it was run: as §1
Cricetinae gen. sp. [6] = test: Effect (100 mpk) on serum cholesterol in hamster; assay type: functional
How it was run: (§2)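 Male Golden Syrian hamsters on normal rodent chow, dosed orally with test compound (9 days per table legend). Serum total cholesterol and triglyceride were measured in mg/dL. Values are group means, expressed as % change versus the vehicle-treated control group.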

Mesocricetus auratus [7] = organism: Mesocricetus auratus; test: Effect (100 mpk) on serum triglyceride in Golden Syrian hamster
Canis familiaris [8] = test: Percentage change in the serum cholesterol upon administration of compound (100 mpk) in dogs
[9] = biological target: T2, Peroxisome proliferator-activated receptor gamma; test: Agonist response against human PPAR gamma in transactivation assay; assay type: functional
[10] = biological target: T1, Peroxisome proliferator-activated receptor alpha; test: Agonist response against human PPAR alpha in transactivation assay
[11] = biological target: T3, Peroxisome proliferator-activated receptor alpha (Homo sapiens) (UniProt Q07869); test: Maximal activation of human Peroxisome proliferator activated receptor alpha
T3 sequence (whole entry): T1 sequence (Q07869 whole entry)
How it was run: (§3)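 Cell-based transactivation assay using GAL4-PPAR chimeric receptors with a reporter gene carrying a GAL4 response element. The top concentration tested was 3 µM. Values are the mean of three determinations.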

[12] = biological target: T4, Peroxisome proliferator-activated receptor gamma (Homo sapiens) (UniProt P37231); test: Maximal activation of human Peroxisome proliferator activated receptor gamma; how it was run: as §3
T4 sequence (whole entry): T2 sequence (P37231 whole entry)

[13] = Area under concentration time curve of compound when administered perorally at a dose of 2 mg/kg to dogs; assay type: ADME, organism-based, Canis lupus familiaris; set-up: dose 2 mg/kg, route oral; conditions: dog, in vivo, po
How it was run: (§4)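 Male Sprague-Dawley rats (n = 3) and male adult Beagle dogs (n = 4) were fasted overnight. They received either a 2 mg/kg oral gavage dose or a 0.5 mg/kg IV bolus. Blood was drawn into heparin tubes from a femoral arterial cannula (rat) or the jugular vein (dog) at set time points. Plasma was acidified with 0.5 M formate pH 3.0, stored at -70 °C and quantified by LC-MS/MS.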

[14] = Area under concentration time curve of compound when administered perorally at a dose of 2 mg/kg to rats; assay type: ADME, organism-based; set-up: dose 2 mg/kg, route oral; conditions: rat, in vivo, po; how it was run: as §4
Rattus norvegicus [15] = test: Effect (150 mg/kg) on PPAR gamma- mediated effects measured as change in heart weight in rats; assay type: functional
How it was run: (§5)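 Male Sprague-Dawley rats (about 200 g, n = 6) were fed rodent chow and gavaged once daily for 2 weeks with compound in 0.5% methylcellulose. Body weight was recorded on days 1, 4, 6, 8, 11 and 14. Rats were euthanized with CO2 24 h after the last dose, and BAT, heart and liver were weighed. Blood was taken by heart puncture for hematocrit. Results are mean ± SD versus vehicle.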

Rattus norvegicus [16] = test: Effect (150 mg/kg) on PPAR gamma- mediated effects measured as change in hematocrit weight in rats; assay type: functional; how it was run: as §5
Rattus norvegicus [17] = test: Effect (150 mg/kg) on PPAR gamma- mediated effects measured as change in brown adipose tissue weight in rats; assay type: functional; how it was run: as §5
Cricetinae gen. sp. [18] = test: Percentage change in the serum cholesterol upon administration of compound (10 mpk) in hamster; assay type: functional; how it was run: as §1
Cricetinae gen. sp. [19] = test: Percentage change in the serum triglyceride upon administration of compound (10 mpk) in hamster; assay type: functional; how it was run: as §1
Rattus norvegicus [20] = test: Effect (150 mg/kg) on PPAR gamma- mediated effects measured as change in liver weight in rats; assay type: functional; how it was run: as §5
Cricetinae gen. sp. [21] = test: Effect (10 mpk) on serum cholesterol in hamster; assay type: functional; how it was run: as §2
[22] = Half life when administered intravenously at a dose of 0.5 mg/kg to dogs; assay type: ADME, organism-based, Canis lupus familiaris; set-up: dose 0.5 mg/kg, route intravenous; conditions: dog, in vivo, iv; how it was run: as §4
[23] = Half life when administered intravenously at a dose of 0.5 mg/kg to rats; assay type: ADME, organism-based; set-up: dose 0.5 mg/kg, route intravenous; conditions: rat, in vivo, iv; how it was run: as §4
[24] = Oral bioavailability in dog; assay type: ADME, organism-based, Canis lupus familiaris; conditions: in vivo; how it was run: as §4
[25] = Oral bioavailability in rat; assay type: ADME, organism-based; conditions: in vivo; how it was run: as §4
Rattus norvegicus [26] = test: Effect (150 mg/kg) on PPAR gamma- mediated effects measured as change in body weight in rats; assay type: functional; how it was run: as §5
Mesocricetus auratus [27] = organism: Mesocricetus auratus; test: Effect (10 mpk) on serum triglyceride in hamster
Canis familiaris [28] = test: Percentage change in the serum cholesterol upon administration of compound (10 mpk) in dogs

SMILES | IC50 [1] | IC50 [2] | EC50 [9] | EC50 [10] | further results
CCCc1cc(C(=O)c2ccccc2)cc(CCC)c1OC(C(=O)O)c1ccccc1 (configuration not stated) | 800 nM | 4680 nM |  |  | 
CC(C)OC(=O)C(C)(C)Oc1ccc(C(=O)c2ccc(Cl)cc2)cc1 [FENOFIBRATE] |  |  |  |  | Change (Canis familiaris [3]): -4.7%; Change (Cricetinae gen. sp. [4]): -29%; Change (Cricetinae gen. sp. [5]): -26%; Cholesterol level (Cricetinae gen. sp. [6]): 91 mg/dL; Triglyceride level (Mesocricetus auratus [7]): 244 mg/dL; Change (Canis familiaris [8]): -23.5%
CCCc1c(O[C@H](C(=O)O)c2ccc(C(C)C)cc2)c(Cl)cc2c1oc(=O)n2CC | 1410 nM | 520 nM | 360 nM |  | 
CCC(=O)c1cc(C(C)CC)c(OC(C(=O)O)c2ccccc2)c(C(C)CC)c1 (configuration not stated) | 6120 nM | > 50000 nM |  |  | 
CCC(=O)c1cc(C)c(OC(C(=O)O)c2ccccc2)c(C)c1 (configuration not stated) | 3000 nM | > 50000 nM |  |  | 
CCCc1cc2c(oc(=O)n2C)c(CCC)c1O[C@H](C(=O)O)c1ccc(C(C)C)cc1 | 393 nM | 85 nM | 640 nM |  | 
CCC(=O)c1ccc(OC(C(=O)O)c2ccccc2)cc1 (configuration not stated) | > 50000 nM | > 50000 nM |  |  | 
CCCc1cc2c(=O)n(C)oc2c(CCC)c1O[C@H](C(=O)O)c1ccc(C(C)C)cc1 | 74 nM |  | 390 nM | 670 nM | AUC [13]: 26.9 µM·h; AUC [14]: 67.5 µM·h; Heart weight (Rattus norvegicus [15]): 1.14 g; Hematocrit (Rattus norvegicus [16]): 45.7%; BAT (Rattus norvegicus [17]): 0.24 g; Change (Cricetinae gen. sp. [18]): -17%; Change (Cricetinae gen. sp. [19]): -9%; Liver weight (Rattus norvegicus [20]): 20.3 g; Cholesterol level (Cricetinae gen. sp. [21]): 106 mg/dL; half-life [22]: 1.6 h; half-life [23]: 7.2 h; bioavailability [24]: 73%; bioavailability [25]: 73%; Body weight (Rattus norvegicus [26]): 278 g; Triglyceride level (Mesocricetus auratus [27]): 303 mg/dL; Change (Canis familiaris [28]): -17.3%
CCCc1cc2c(=O)n(C)oc2c(CCC)c1O[C@H](C(=O)O)c1ccccc1 | 850 nM | 3800 nM | 390 nM | 670 nM | 
CCC(=O)c1cc(Cl)c(OC(C(=O)O)c2ccccc2)c(Cl)c1 (configuration not stated) | 1600 nM | > 50000 nM |  |  | 
CCCc1cc(C(=O)CC)cc(CCC)c1NC(C(=O)O)c1ccc(C(C)C)cc1 (configuration not stated) | > 50000 nM | > 50000 nM |  |  | 

Now from value to molecule, other results behind:

IC50 [1] | IC50 [2] | EC50 [9] | EC50 [10] | SMILES | further results
260 nM | 220 nM |  |  | CCCc1cc2c(oc(=O)n2CC)c(CCC)c1O[C@H](C(=O)O)c1ccc(Cl)cc1 | 
43 nM | 200 nM |  | 110 nM | CCCc1cc(C(=O)CC)cc(CCC)c1O[C@H](C(=O)O)c1ccc(OC(C)C)cc1 | 
58 nM | 220 nM | 180 nM | 39 nM | CCCc1cc(C(=O)CC)cc(CCC)c1O[C@H](C(=O)O)c1ccc(CC(C)C)cc1 | Maximal activation [11]: 807%; Maximal activation [12]: 66%
260 nM | 220 nM | 360 nM | 260 nM | CCCc1cc(C(=O)CC)cc(Cl)c1O[C@H](C(=O)O)c1ccc(C(C)C)cc1 | 
74 nM | 99 nM | 120 nM | 290 nM | CCCc1cc2c(oc(=O)n2CC)c(CCC)c1O[C@H](C(=O)O)c1ccc(C(C)C)cc1 | AUC [13]: 9.1 µM·h; AUC [14]: 127 µM·h; Heart weight (Rattus norvegicus [15]): 1.1 g; Hematocrit (Rattus norvegicus [16]): 45.6%; BAT (Rattus norvegicus [17]): 0.24 g; Change (Cricetinae gen. sp. [18]): -25%; Change (Cricetinae gen. sp. [19]): -6%; Liver weight (Rattus norvegicus [20]): 22.4 g; bioavailability [24]: 35%; bioavailability [25]: 72%; Body weight (Rattus norvegicus [26]): 283 g
